The nature of series [1]: Plasma concentration in femoral artery cannulated Lewis rat at 3 mg/kg, po after 20 hrs. The format is ADME, organism-based. On the set-up: dose 3 mg/kg, route oral. The method, boiled down: (§1)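 Femoral artery cannulated Lewis rats (n = 3) got a single 3 mpk oral dose. Compound plasma concentration (nM) was measured serially over time up to 72 h postdose. Peripheral blood lymphocyte counts were taken in parallel at the same time points. The same animals were later given a second 3 mpk oral dose.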

The nature of series [2]: Bioavailability in rhesus monkey at 1 mg/kg, po and 0.5 mg/kg, iv. Type of series: ADME, organism-based, Macaca mulatta. Conditions: in vivo. The method, boiled down: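 Single-dose PK at 1.0 mpk po and 0.5 mpk iv. Plasma compound levels measured.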
The nature of series [3]: Half life in rat at 2 mg/kg, po and 1 mg/kg, iv. The format is ADME, organism-based. The note with it: in vivo. A digest of the protocol: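 Rat PK at 2.0 mpk po and 1.0 mpk iv. Plasma compound levels measured.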
Series [4] deals with Rattus norvegicus. Kind of series: Decrease in peripheral blood lymphocyte counts in femoral artery cannulated Lewis rat at 3 mg/kg, po after 20 hrs. Type of series: functional. A digest of the protocol:
(§2)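 Femoral artery cannulated Lewis rats (n = 3) given a single 3 mpk oral dose. PBL counts and plasma compound concentration sampled over time up to 72 h postdose. A repeat 3 mpk po challenge was given to the same animals.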

The nature of series [5]: Plasma concentration in Lewis rat at 10 mg/kg, po after 24 hrs. The format is ADME, organism-based. Also on record: dose 10 mg/kg, route oral. A digest of the protocol:
(§3)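 Rat oral dose-titration at 1–30 mpk po. Peripheral blood lymphocyte counts and plasma compound concentrations determined 24 h postdose.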

Series [6] in a line: Plasma concentration in femoral artery cannulated Lewis rat at 3 mg/kg, po after 0.5 hrs. The format is ADME, organism-based. On the set-up: dose 3 mg/kg, route oral. The method, boiled down: as §2
In series [7] the target is Sphingosine 1-phosphate receptor 2 (Homo sapiens, UniProt O95136). Kind of series: Displacement of [33P]sphingosine 1 phosphate from human S1P2 receptor expressed in CHO cells. The format is cell-based.
The subject of series [8] is Rattus norvegicus. Kind of series: Decrease in peripheral blood lymphocyte counts in femoral artery cannulated Lewis rat at 3 mg/kg, po after 32 hrs. Type of series: functional. The method, boiled down:
as §2

The nature of series [9]: Plasma concentration in femoral artery cannulated Lewis rat at 3 mg/kg, po after 48 hrs. Also on record: dose 3 mg/kg, route oral. The format is ADME, organism-based. The method, boiled down: as §1
Another series deals with Canis familiaris. Kind of series: Maximal decrease in peripheral blood lymphocyte in Beagle dog at 1 mg/kg, po after 24 hrs. The format is functional, organism-based. On the set-up: dose 1 mg/kg. The note with it: Canis lupus familiaris. A digest of the protocol:
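Complete blood counts run alongside plasma concentrations after a single 1.0 mpk oral dose in beagle dog or rhesus monkey. Lymphocyte counts followed over time, with PBL lowering assessed at 24 h postdose.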

Series [10] in a line: Volume of distribution at steady state in rat at 2 mg/kg, po and 1 mg/kg, iv. Type of series: ADME, organism-based. Conditions: in vivo, read-out: Vdss.
Series [11] deals with Rattus norvegicus. Kind of series: Decrease in peripheral blood lymphocyte counts in femoral artery cannulated Lewis rat at 3 mg/kg, po after 0.5 hrs. The format is functional. The method, boiled down: as §2
For series [12], the target named is T1, Sphingosine 1-phosphate receptor 1 (Homo sapiens, UniProt P21453). Kind of series: Activity at human S1P1 receptor expressed in CHO cells by [35S]GTPgammaS binding assay. The format is functional, cell-based. A digest of the protocol:
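Agonism measured as ligand-induced [35S]-GTPγS binding to membranes of CHO cells stably expressing the human S1P receptor.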

Series [13] in a line: Plasma concentration in femoral artery cannulated Lewis rat at 3 mg/kg, po after 32 hrs. The format is ADME, organism-based. Also on record: dose 3 mg/kg, route oral. The method, boiled down: as §1
For series [14], the system named is Rattus norvegicus. Kind of series: Decrease in peripheral blood lymphocyte counts in femoral artery cannulated Lewis rat at 3 mg/kg, po after 6 hrs. The format is functional. A digest of the protocol: as §2
For series [15], the system named is Rattus norvegicus. Kind of series: Decrease in peripheral blood lymphocyte counts in femoral artery cannulated Lewis rat at 3 mg/kg, po after 0.25 hrs. Type of series: functional. The method, boiled down: as §2
The target in series [16] is T1, Sphingosine 1-phosphate receptor 1. Kind of series: Displacement of [33P]sphingosine 1 phosphate from human S1P1 receptor expressed in CHO cells. Type of series: cell-based.
Series [17] deals with T2, Sphingosine 1-phosphate receptor 4 (Homo sapiens, UniProt O95977).
T2 sequence (O95977 whole entry): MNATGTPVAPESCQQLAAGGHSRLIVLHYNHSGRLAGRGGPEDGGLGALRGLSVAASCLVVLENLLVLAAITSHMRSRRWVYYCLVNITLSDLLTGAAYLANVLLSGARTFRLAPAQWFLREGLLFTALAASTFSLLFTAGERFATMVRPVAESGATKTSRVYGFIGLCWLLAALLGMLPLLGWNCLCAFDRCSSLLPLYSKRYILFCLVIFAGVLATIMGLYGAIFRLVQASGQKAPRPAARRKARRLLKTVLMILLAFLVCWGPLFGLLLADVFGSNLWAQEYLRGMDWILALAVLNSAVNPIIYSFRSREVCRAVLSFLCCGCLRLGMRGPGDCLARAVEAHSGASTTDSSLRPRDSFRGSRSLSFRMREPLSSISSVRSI
Kind of series: Displacement of [33P]sphingosine 1 phosphate from human S1P4 receptor expressed in CHO cells. The format is cell-based. The method, boiled down: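 Competition binding with [33P]-labeled S1P on membranes of CHO cells stably expressing each human S1P receptor. Values are the mean of n = 3 determinations.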

In series [18] the test system is Rattus norvegicus. Kind of series: Decrease in peripheral blood lymphocyte counts in Lewis rat at 1 mg/kg, po after 24 hrs. Type of series: functional. The method, boiled down: as §3
Series [19] can be described thus: Plasma concentration in Lewis rat at 1 mg/kg, po after 24 hrs. On the set-up: dose 1 mg/kg, route oral. The format is ADME, organism-based. The method, boiled down: as §3

The bioavailability is the share of a dose that reaches the circulation, judged against a reference dose that is usually intravenous. By half-life is commonly meant how long it takes for the measured level to halve. A word on the IC50: it is the concentration that gives 50% inhibition. What is called EC50 is the concentration at which the effect is half-maximal.

Active and inactive are the calls of the source. The rule behind the calls is not given here.

T1 sequence (P21453 whole entry): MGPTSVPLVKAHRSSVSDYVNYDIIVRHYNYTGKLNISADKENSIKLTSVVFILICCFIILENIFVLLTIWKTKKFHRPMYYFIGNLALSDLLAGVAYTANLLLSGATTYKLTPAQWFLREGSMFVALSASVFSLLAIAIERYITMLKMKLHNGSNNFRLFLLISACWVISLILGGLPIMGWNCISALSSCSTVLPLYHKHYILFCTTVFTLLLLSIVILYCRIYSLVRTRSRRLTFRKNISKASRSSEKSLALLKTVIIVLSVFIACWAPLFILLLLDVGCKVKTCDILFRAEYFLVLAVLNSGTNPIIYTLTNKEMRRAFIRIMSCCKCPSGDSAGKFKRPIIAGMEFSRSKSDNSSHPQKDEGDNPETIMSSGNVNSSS
Chain of Sphingosine 1-phosphate receptor 2 (O95136 whole entry): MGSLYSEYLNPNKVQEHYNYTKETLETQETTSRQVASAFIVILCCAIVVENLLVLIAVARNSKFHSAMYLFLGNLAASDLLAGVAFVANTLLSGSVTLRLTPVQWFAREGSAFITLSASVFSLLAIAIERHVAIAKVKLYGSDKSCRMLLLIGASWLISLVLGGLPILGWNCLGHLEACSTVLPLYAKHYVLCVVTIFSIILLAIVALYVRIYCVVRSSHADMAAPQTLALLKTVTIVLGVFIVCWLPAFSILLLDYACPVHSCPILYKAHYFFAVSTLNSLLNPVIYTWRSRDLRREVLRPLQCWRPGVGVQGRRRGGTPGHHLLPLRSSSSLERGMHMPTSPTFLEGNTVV

Compound `O=C(O)C1CN(Cc2ccc(OCc3cc(-c4ccccc4)c(C(F)(F)F)s3)cc2)C1` yielded a concentration at 20 h in [1] of 150 nM. For the same compound, the bioavailability in [2] came out at 76%. This compound showed a half-life in series [3] of 6.7 h. Further, the Activity in the series with Rattus norvegicus [4] was found to be 1530 µL⁻¹; in the series on Rattus norvegicus [8], 1800 µL⁻¹; in the series on Rattus norvegicus [11], 4200 µL⁻¹; in the series on Rattus norvegicus [14], 1330 µL⁻¹; with Rattus norvegicus [15], 4400 µL⁻¹; in the series on Rattus norvegicus [18], 2230 µL⁻¹. Besides, the values for the concentration at 24 h in series [5] and in series [19] were 370 nM and 22 nM, respectively. The same compound had a concentration at 0.5 h in [6] of 200 nM. Further, the figures for the IC50 in series [7], in series [16] and in series [17] were greater than 10000 nM, 1.2 nM (antagonist) and 1600 nM (antagonist), respectively. The compound also returned a concentration at 48 h in [9] of 13 nM. Also, the result in the series with Canis familiaris was Active. In addition, the Vd in series [10] turned out to be 10 L/kg. In addition, in series [12], the EC50 is on record as 0.5 nM (agonist). Further, the concentration at 32 h in series [13] worked out at 34 nM.

The record behind these values is ChEMBL document CHEMBL1149292, “A rational utilization of high-throughput screening affords selective, orally bioavailable 1-benzyl-3-carboxyazetidine sphingosine-1-phosphate-1 receptor agonists” (J Med Chem, 2004).
